Activity calls are given as the source filed them. The calls are words filed in the database; no cut-off is given here.
Tests used:
[1] = Selectivity index, ratio of IC50 for mouse astrocytes to IC50 for human Hs683 cells
[2] = molecular target: Histone deacetylase 2 (Homo sapiens) (UniProt Q92769); test: Inhibition of His-tagged recombinant full length human HDAC2 expressed in baculovirus infected insect cells at 0.1 to 100 uM using Fluor-de-Lys-SIRT1 as substrate after 15 mins by fluorescence assay
[3] = molecular target: Polyamine deacetylase HDAC10 (Homo sapiens) (UniProt Q969S8); test: Inhibition of C-terminal His-tagged recombinant human HDAC10 expressed in baculovirus infected insect Sf9 cells at 0.1 to 100 uM using Fluor-de-Lys-SIRT1 as substrate after 15 mins by fluorescence assay
[4] = molecular target: T1, NAD-dependent protein deacetylase sirtuin-1 (Homo sapiens) (UniProt Q96EB6); test: Inhibition of SIRT1 in human Hs683 cells assessed as increase of histone H3K56 acetylation at 10 to 25 after 8 to 24 hrs by Western blotting method; assay type: cell-based
T1 sequence (whole entry): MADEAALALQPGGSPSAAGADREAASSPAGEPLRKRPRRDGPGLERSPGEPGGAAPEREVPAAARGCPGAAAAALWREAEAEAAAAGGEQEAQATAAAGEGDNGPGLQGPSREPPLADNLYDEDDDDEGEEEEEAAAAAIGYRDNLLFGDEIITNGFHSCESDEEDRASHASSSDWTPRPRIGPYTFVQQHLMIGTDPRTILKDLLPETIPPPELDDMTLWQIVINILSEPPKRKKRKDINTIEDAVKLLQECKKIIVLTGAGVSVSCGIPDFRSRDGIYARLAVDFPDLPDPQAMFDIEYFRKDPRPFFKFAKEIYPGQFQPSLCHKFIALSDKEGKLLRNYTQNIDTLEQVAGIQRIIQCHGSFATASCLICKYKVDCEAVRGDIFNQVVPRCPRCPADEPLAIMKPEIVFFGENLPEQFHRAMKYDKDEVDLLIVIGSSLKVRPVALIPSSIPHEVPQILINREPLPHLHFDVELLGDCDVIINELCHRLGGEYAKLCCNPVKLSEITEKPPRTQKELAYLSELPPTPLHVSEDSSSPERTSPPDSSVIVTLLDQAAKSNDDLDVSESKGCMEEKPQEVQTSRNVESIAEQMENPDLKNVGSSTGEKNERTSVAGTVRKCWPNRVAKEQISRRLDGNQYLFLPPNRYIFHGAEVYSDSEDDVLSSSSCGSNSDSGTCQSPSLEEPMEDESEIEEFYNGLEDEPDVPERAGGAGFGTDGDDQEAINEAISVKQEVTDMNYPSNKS
Summary of the method: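 Cells treated with the compound, then histone H3K56 acetylation assessed by Western blot on histone extracts; histone H1 or Coomassie staining as loading control.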

Hs 683 [5] = test: Induction of senescence in human Hs683 cells at 5 uM after 6 days by beta-galactosidase assay (reference value: 0.2%); assay type: functional
Summary of the method: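 Cells were kept 6 days in medium containing 5 μM compound or DMSO vehicle, then stained for senescence-associated β-galactosidase activity. Blue-stained cells were counted and expressed as a percentage of total cells counted. Two independent experiments.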

Hs 683 [6] = test: Cytostatic activity against human Hs683 cells at 10 uM after 72 hrs by quantitative videomicroscopy relative to control; assay type: functional
Summary of the method: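 Cells were grown in 25 cm2 flasks, and phase-contrast images were recorded every 4 min over 72 h, in triplicate. Global growth is cell count on the last image divided by cell count on the first, at 24, 48 and 72 h. The GGR index is treated GG divided by control GG.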

[7] = molecular target: T1, NAD-dependent protein deacetylase sirtuin-1 (Homo sapiens); test: Inhibition of SIRT1 in human Hs683 cells assessed as increase of histone H4 acetylation at 2.5 uM after 8 hrs by Western blotting method relative to control; assay type: cell-based
[8] = molecular target: T2, NAD-dependent protein deacetylase sirtuin-2 (Homo sapiens) (UniProt Q8IXJ6); test: Inhibition of SIRT2 in human U373 cells assessed as increase of alpha-tubulin acetylation at 5 uM after 8 hrs by Western blotting method relative to control; assay type: cell-based
T2 sequence (whole entry): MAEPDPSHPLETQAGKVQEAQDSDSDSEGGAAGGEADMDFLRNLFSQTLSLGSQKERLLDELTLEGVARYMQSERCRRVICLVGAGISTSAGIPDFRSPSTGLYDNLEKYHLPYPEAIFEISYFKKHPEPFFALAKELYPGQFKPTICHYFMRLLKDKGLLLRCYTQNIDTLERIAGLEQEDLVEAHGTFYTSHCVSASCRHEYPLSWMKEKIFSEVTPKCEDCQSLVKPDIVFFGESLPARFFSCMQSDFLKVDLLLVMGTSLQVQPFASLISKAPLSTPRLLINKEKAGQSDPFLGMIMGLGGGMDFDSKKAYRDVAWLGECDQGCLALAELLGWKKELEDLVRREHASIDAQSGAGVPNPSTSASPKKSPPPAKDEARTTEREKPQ

[9] = molecular target: T2, NAD-dependent protein deacetylase sirtuin-2 (Homo sapiens); test: Inhibition of SIRT2 in human U373 cells assessed as increase of alpha-tubulin acetylation at 10 uM after 8 hrs by Western blotting method relative to control; assay type: cell-based
[10] = molecular target: T2, NAD-dependent protein deacetylase sirtuin-2 (Homo sapiens); test: Inhibition of SIRT2 in human Hs683 cells assessed as increase of alpha-tubulin acetylation at 1 uM after 8 hrs by Western blotting method relative to control; assay type: cell-based
Hs 683 [11] = test: Potency index, ratio of sirtinol IC50 to test compound IC50 for human Hs683 cells; assay type: functional
U-373MG ATCC = test: Cell cycle arrest in human U373 cells assessed as accumulation at G2/M phase at 2 uM after 24 to 48 hrs by propidium iodide staining-based flow cytometry; assay type: functional; details: 7.5 uM, in the assay text read “at 7.5 uM” for “at 2 uM”
Summary of the method: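 Cells were exposed to compound at the IC50 for each line from the 72 h MTT assay, or to a reference HDAC inhibitor at 2 μM. Cell cycle distribution was analyzed after 24 and 48 h. Results are mean ± SD of three independent experiments, with p values against control cells.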

HOP-62 = test: Growth inhibition of human HOP62 cells after 48 hrs by SRB assay; assay type: functional; details: HOP-62, 48 h
NCI-H322M = test: Growth inhibition of human NCI-H322M cells after 48 hrs by SRB assay; assay type: functional
KM12 = test: Growth inhibition of human KM12 cells after 48 hrs by SRB assay; assay type: functional; details: KM12, 48 h
SW-620 = test: Growth inhibition of human SW620 cells after 48 hrs by SRB assay; assay type: functional; details: SW-620, 48 h
SK-MEL-28 = test: Growth inhibition of human SK-MEL-28 cells after 48 hrs by SRB assay; assay type: functional; details: SK-MEL-28, 48 h
SK-MEL-5 = test: Growth inhibition of human SK-MEL-5 cells after 48 hrs by SRB assay; assay type: functional; details: SK-MEL-5, 48 h
OVCAR-4 = test: Growth inhibition of human OVCAR4 cells after 48 hrs by SRB assay; assay type: functional; details: OVCAR-4, 48 h
OVCAR-5 = test: Growth inhibition of human OVCAR5 cells after 48 hrs by SRB assay; assay type: functional; details: OVCAR-5, 48 h
BT-549 = test: Growth inhibition of human BT549 cells after 48 hrs by SRB assay; assay type: functional; details: BT-549, 48 h

Chain of Polyamine deacetylase HDAC10 (Homo sapiens) (Q969S8 whole entry): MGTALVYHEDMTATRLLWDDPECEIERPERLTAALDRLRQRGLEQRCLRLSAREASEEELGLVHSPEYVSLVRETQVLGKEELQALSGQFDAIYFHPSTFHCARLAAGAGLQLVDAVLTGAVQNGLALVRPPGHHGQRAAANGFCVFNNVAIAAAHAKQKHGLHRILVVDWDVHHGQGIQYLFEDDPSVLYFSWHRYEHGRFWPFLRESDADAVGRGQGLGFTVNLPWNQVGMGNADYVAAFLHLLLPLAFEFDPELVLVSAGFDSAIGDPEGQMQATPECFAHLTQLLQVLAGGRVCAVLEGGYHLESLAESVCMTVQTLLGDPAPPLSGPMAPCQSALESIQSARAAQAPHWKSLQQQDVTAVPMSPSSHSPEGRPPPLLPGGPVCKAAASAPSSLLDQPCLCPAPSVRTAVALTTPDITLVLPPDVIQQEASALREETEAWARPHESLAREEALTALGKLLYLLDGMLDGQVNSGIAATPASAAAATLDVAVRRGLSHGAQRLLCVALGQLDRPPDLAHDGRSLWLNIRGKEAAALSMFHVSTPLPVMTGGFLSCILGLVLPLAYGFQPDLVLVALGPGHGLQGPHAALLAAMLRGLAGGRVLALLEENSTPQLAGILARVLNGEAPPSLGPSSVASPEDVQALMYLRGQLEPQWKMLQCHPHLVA
Chain of Histone deacetylase 2 (Homo sapiens) (Q92769 whole entry): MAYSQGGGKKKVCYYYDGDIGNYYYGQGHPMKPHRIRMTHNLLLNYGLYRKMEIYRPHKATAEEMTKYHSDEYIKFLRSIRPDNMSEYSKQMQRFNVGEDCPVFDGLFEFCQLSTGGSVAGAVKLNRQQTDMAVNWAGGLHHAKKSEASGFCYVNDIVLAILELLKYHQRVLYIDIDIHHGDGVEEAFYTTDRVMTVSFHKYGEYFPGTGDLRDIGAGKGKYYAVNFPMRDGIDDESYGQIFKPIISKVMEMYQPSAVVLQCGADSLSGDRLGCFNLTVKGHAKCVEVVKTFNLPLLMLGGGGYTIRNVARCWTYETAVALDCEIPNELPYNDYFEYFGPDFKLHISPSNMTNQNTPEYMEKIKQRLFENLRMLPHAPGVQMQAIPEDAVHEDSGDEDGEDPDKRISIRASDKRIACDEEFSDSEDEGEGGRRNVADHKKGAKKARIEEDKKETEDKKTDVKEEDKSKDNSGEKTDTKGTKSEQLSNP

CC(C)(C)OC(=O)Nc1ccc2c(c1)C(NC(=O)Nc1cccc(C#N)c1)CC(C)(C)O2 (stereo unspecified)
Ratio IC50 [1]: >10 | inhibition [2]: inactive | inhibition [3]: inactive | inhibition [4]: Active | Activity (Hs 683 [5]): 0.5% | Activity (Hs 683 [6]): >=50% | fold change (FC) [7]: 1.9 | fold change (FC) [8]: 5.9 | fold change (FC) [9]: 8.6 | fold change (FC) [10]: 1.3 | Ratio IC50 (Hs 683 [11]): 6 | Activity (U-373MG ATCC): Active | GI50 (HOP-62): 5.01 µM | GI50 (NCI-H322M): 21.9 µM | GI50 (KM12): 4.07 µM | GI50 (SW-620): 3.8 µM | GI50 (SK-MEL-28): 6.46 µM | GI50 (SK-MEL-5): 0.427 µM | GI50 (OVCAR-4): 1.78 µM | GI50 (OVCAR-5): 33.9 µM | GI50 (BT-549): 3.8 µM
